Bioassay records as filed in PubChem.
bovine MsrA act: bovine MsrA enzyme activators, primary screen, biochemical, absorbance, HTS | Methionine sulfoxide reductase A (Bos taurus) | purified bovine MsrA, absorbance read-out | activation, % at 10.6 µM | 360,000 compounds, 0.3% hits; in the data active means activation above about 7.5%;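 further: 0% = vehicle and 100% = reference activator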
MC4R antag cAMP: MC4R antagonists of cAMP signaling, primary screen, cell-based, TR-FRET, antagonist arm of biased-ligand search; AID 540295, 2011; 360,000 compounds, 0.48% hits; Melanocortin receptor 4 (Homo sapiens), P32245; MC4R-expressing cells, MTII-stimulated cAMP, LANCE TR-FRET; inhibition, % at 6.5 µM;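 active means inhibition above its plate's cutoff, the mean of tested wells on that plate plus 3 SD, cut at about 29% in these data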;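 further: 0% = Melanotan II alone and 100% = Melanotan II plus saturating MCL0020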
Target sequence (P32245 whole entry, looked up): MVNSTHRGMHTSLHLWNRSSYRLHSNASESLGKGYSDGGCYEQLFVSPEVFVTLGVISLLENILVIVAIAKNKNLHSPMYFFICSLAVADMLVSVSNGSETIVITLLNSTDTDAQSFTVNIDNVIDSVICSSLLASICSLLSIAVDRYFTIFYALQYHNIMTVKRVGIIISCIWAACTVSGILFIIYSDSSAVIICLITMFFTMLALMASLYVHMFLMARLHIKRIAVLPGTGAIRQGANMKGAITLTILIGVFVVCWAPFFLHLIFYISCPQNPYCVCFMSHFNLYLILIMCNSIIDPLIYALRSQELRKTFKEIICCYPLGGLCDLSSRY
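Assay system: human MC4R-expressing U2OS cells; reagent: Melanotan II stimulation of cells; dosing: 6.5 µM single dose; timing: compound 30 min, challenge 1 h, detection 1 h; signal: TR-FRET cAMP assay; replicates: one well per compound, no replicates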
MC4R ag barr: MC4R agonists recruiting beta-arrestin, primary screen, cell-based, luminescence, agonist arm of biased-ligand search; Melanocortin receptor 4 (Homo sapiens), P32245; U2OS MC4R beta-arrestin complementation; percent of melanotan II response, DMSO zero; activation, % at 8.9 µM; 360,000 compounds, 0.98% hits;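 active means activation above a per-plate cutoff, the mean activation of sample wells on that plate plus 3 SD, cut at about 8% in these data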
MsrA inhibitor: bovine MsrA enzyme inhibitors, primary screen, biochemical, absorbance, HTS. Methionine sulfoxide reductase A (Bos taurus). purified bovine MsrA, absorbance read-out. inhibition, % at 15.5 µM. 360,000 compounds, 0.75% hits. AID 651718, 2012; in the data active means inhibition above about 4.5%;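 further: 0% = vehicle wells with enzyme and 100% = reference inhibitor wells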
U2OS cAMP counter: nonselective cAMP signaling inhibitors, parental cells, counter-screen for MC4R biased antagonist project, cell-based, TR-FRET, U2OS, forskolin, triplicate | shares compounds with MC4R antag cAMP | LANCE TR-FRET | inhibition, % at 6.5 µM | 1,600 compounds, 26% hits;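 active means mean inhibition over triplicates above the low-control well mean plus 3 SD, set per campaign, cut at about 13% in these data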;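 further: signal is single emission at 671 nm which falls as cellular cAMP rises; 0% = forskolin-stimulated wells and 100% = buffer without forskolin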
MC4R cAMP antag: MC4R cAMP antagonists, retest, confirmation, cell-based, TR-FRET. MC4R-expressing cells, MTII-stimulated cAMP. inhibition, % at 6.5 µM. shares compounds with MC4R antag cAMP. 1,600 compounds, 27% hits; in the data active means inhibition above about 29%;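 further: 0% = agonist stimulated wells alone and 100% = agonist stimulated wells plus saturating reference antagonist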
The depositor's hits bear a star; nt = no result given. Sampled rows, rich in hits. Any-hit rate of the full collection: about 2.3%.

SMILES | bovine MsrA act | MC4R antag cAMP | MC4R ag barr | MsrA inhibitor | U2OS cAMP counter | MC4R cAMP antag
COc1ccc(NC(=S)Nc2ccccc2)cn1 | -1 | -5 | 0 | 0 | nt | nt
O=C(O)c1cccc(S(=O)(=O)Nc2ccc(-c3ccccc3)cc2)c1 | -1 | 10 | -2 | 1 | nt | nt
CC(CCc1ccccc1)NC(=O)CN1CCSc2ccccc21 (stereo not drawn) | -3 | 31* | -1 | 0 | -1 | -2
O=C1CSC(c2cccnc2)N1Cc1cccnc1 (stereo not drawn) | -2 | 29* | 0 | 0 | 3 | 12
O=C(NCCN1C(=O)S/C(=C\c2ccccc2Cl)C1=O)C1=COCCO1 | -2 | -1 | -2 | -1 | nt | nt
CCN(CC)c1ccc(C(=C2C=CC(=[N+](CC)CC)C=C2)c2ccccc2)cc1 | -3 | 64* | -3 | -1 | 34* | 67*
CC1CC(Nc2ccccc2)c2ccccc2N1C(=O)c1ccncc1 (stereo not drawn) | 0 | 34* | -1 | -1 | 3 | 5
CS(=O)(=O)Nc1cccc(NC(=O)c2cccc3c(-c4cccc(C(N)=O)c4)coc23)c1 | 1 | 44* | 2 | 1 | 8 | 22
COCCNc1nc2c(c(=O)n(Cc3cccc(Cl)c3)c(=O)n2C)n1C | 0 | 29* | -2 | 0 | 1 | 0
COc1ccc(-c2cc(-c3ccccc3)c(C#N)c(S(C)(=O)=O)n2)cc1 | -8 | 30* | 0 | 1 | 17* | 48*
Brc1ccc(C=Nc2ccc(Nc3ccccc3)cc2)s1 | 3 | -5 | -1 | nt | nt | nt
CN(c1ccc(OCC(=O)OCC(=O)Nc2ccccc2)cc1)S(=O)(=O)c1cccs1 | -4 | 31* | -1 | 3 | 14* | 37*
CCCc1nnc(NC(=O)CC(C)c2ccccc2)s1 (stereo not drawn) | 0 | 30* | 2 | -1 | -15 | -29
CN(NS(=O)(=O)c1ccc(Br)cc1)c1nc(C(F)(F)F)nc2ccccc12 | -2 | 32* | 0 | 0 | 1 | -1
O=C(Nc1nc2ccccc2s1)c1ccc([N+](=O)[O-])o1 | 6 | 8 | -3 | 1 | nt | nt
COc1ccccc1CN(C)C(=O)c1ccc(COc2ccccc2)cc1 | -2 | 31* | 1 | -1 | 5 | -2
CC(C)c1ccccc1NC(=O)c1ccccc1NC(=O)C1CCCCC1 | -1 | 7 | 2 | -1 | nt | nt
CCOC(=O)Nc1ccc2c(c1)N(C(=O)CN(CC)CC)c1ccccc1CC2 | 0 | -7 | -1 | -1 | nt | nt
O=c1nc(-c2ccccc2)c2cc(Br)ccc2[nH]1 | -13 | -7 | -1 | 0 | nt | nt
CCOC(Cn1c(SCC(=O)Nc2cc(C)on2)nc2ccccc2c1=O)OCC | -1 | 1 | -2 | 0 | nt | nt
CCOC(Cn1c(-c2ccc(OC)cc2)nc2ccccc21)OCC | -9 | -1 | 1 | 0 | nt | nt
O=C(O)c1ccc(N/N=C/c2cccc(C(F)(F)F)c2)cc1 | -15 | -1 | 0 | 4 | nt | nt
CCN(C(=O)COC(=O)/C=C/c1cnc2ccccc2n1)C1CCS(=O)(=O)C1 (stereo not drawn) | -2 | 29* | 1 | 2 | -5 | -2
CS(=O)(=O)c1nc(-c2ccc(Br)cc2)cc(-c2ccccc2)c1C#N | -1 | 43* | 4 | -1 | 25* | 65*
O=C(Nc1ccccc1)OC1CCC2CC1CCC2OC(=O)Nc1ccccc1 (stereo not drawn) | 0 | 32* | 1 | 0 | 2 | 32*
SMILES | bovine MsrA act | MC4R antag cAMP | MC4R ag barr | MsrA inhibitor | U2OS cAMP counter | MC4R cAMP antag
C=CCn1nnnc1-c1cccc(Cl)c1 | -3 | 34* | 0 | 0 | 5 | 4
Cc1ccc(C)c(NC(=O)c2sc(Cl)nc2-c2ccccc2)c1 | 2 | 37* | 3 | 0 | 15* | 32*
C/C(CC(=O)Nc1cccc(Cl)c1Cl)=N\NC(=O)c1ccccc1C | -1 | 29* | 1 | 2 | 5 | 2
CCOc1ccccc1OCC(=O)OCC(=O)c1c(N)n(CC(C)C)c(=O)n(C)c1=O | -2 | 8 | 0 | 0 | nt | nt
CCCc1nnc(NC(=O)c2nc(S(=O)(=O)Cc3ccc(C)cc3)ncc2Cl)s1 | -5 | 52* | -5 | 0 | 22* | 36*
CCCC(=O)OC/C(O)=C(\C#N)c1nc2ccccc2[nH]1 | -5 | 15 | -3 | 1 | nt | nt
C=CC[C@@H](CC(=O)N(CCO)Cc1ccccc1)C(=O)NC[C@H](OC(=O)[C@@H](CC=C)Cc1ccc(F)cc1)c1ccccc1 | 3 | 35* | 2 | -1 | 0 | 0
NC(=S)N/N=C/c1cccc(/C=N/NC(N)=S)c1 | -1 | -1 | 2 | 2 | nt | nt
Cc1csc(C(C)N(C)C(=O)CCc2nnc(CCc3ccccc3)o2)n1 (stereo not drawn) | -4 | 29* | 1 | -1 | 2 | 1
Cc1nnc(N2CCCC(C(=O)Nc3cc(F)ccc3F)C2)c2nn(-c3ccccc3)c(C)c12 (stereo not drawn) | -1 | 24 | 2 | nt | nt | nt
CCC(C)NS(=O)(=O)c1ccc(S(=O)(=O)N(CCc2ccc(OC)c(OC)c2)Cc2cccs2)cc1 (stereo not drawn) | 1 | 32* | -1 | 4 | -10 | -18
O=C(C#Cc1cccc([N+](=O)[O-])c1)c1ccccc1 | -8 | 26 | -3 | nt | nt | nt
Cc1cc(N2CCN(C)CC2)nc2ccc(NC(=S)N3CCN(c4cccc(Cl)c4)CC3)cc12 | 2 | 15 | -1 | -1 | nt | nt
OCCC1CN(Cc2ccccn2)CCN1C1CCCC1 (stereo not drawn) | -4 | 37* | 0 | 1 | 21* | 9
COc1cc(-c2nc3ccc4ccccc4c3c3c2CCC3)cc(OC)c1OC | -3 | 32* | 0 | -1 | -1 | 31*
CC(C)(C)OC(=O)[C@H](Cc1ccccc1)NC(=O)c1nc[nH]c1C(=O)N1CCN(C(=O)OC(C)(C)C)CC1 | 2 | 5 | 2 | 0 | nt | nt
O=C(Nc1ccc(Cl)cc1)[C@@H]1[C@@H]2C(=O)N(c3ccc4ccccc4c3)C(=O)[C@@H]2[C@H]2C=CC=NN21 | -2 | 11 | 0 | 0 | nt | nt
CCOC(=O)COc1ccccc1/C=C\[N+](=O)[O-] | -9 | 29* | -5 | nt | 37* | 44*
COc1ccccc1N1CCN(C(=O)C(=O)c2c[nH]c3ccccc23)CC1 | 0 | -1 | -3 | 2 | nt | nt
